# High-throughput results: PubChem BioAssay, several laboratories
# Cav32 inh – Cav3.2 calcium influx blockers – cell-based, Fluo-4 calcium fluorescence, FDSS, MLSMR library, primary screen; B-score at 10 µM; AID 449739, 2010; Cav3.2-expressing cells; stronger effect = lower value; Voltage-dependent T-type calcium channel subunit alpha-1H (Homo sapiens), O95180; 100,000 tested, 4% active;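 active = single-dose well whose peak fluorescence ratio is a statistical outlier from its plate by either plate-standardised score or position-corrected B-score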
# Rev-RRE block – HIV-1 Rev-RRE binding inhibitors, primary screen, biochemical, FRET, protein-RNA interaction. P05866. Rev peptide-RRE RNA binding. inhibition, % at 8 µM. 97,000 tested, 0.79% active;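 active = inhibition above the screen-wide mean plus 3 SD, cut at about 35% in these data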;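 note: 0% = median DMSO wells and 100% = median Neomycin B control wells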
#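 System: Cy5-labelled duplex RRE RNA binding fluorescein-labelled HIV Rev peptide; Signal: fluorescein-to-Cy5 FRET, 480 nm excitation; Also added: labelled Rev peptide; Compound: one concentration, 8 µM nominal; Buffer or medium: HEPES pH 7.5 salt buffer with EDTA; Read-out: % inhibition of FRET ratio versus controls; Schedule: 5 min preincubation and 15 min binding, 25 °C.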
# CYP2C19 act – human CYP2C19 activators, primary screen, biochemical, luminescence. Cytochrome P450 2C19 (Homo sapiens), P33261. recombinant CYP2C19, luciferin-H EGE luminescence; stronger effect = higher value; 0 = fully inhibited enzyme, 1 = untreated enzyme. activation factor at 5 µM. 96,000 tested, under 10 active. AID 1025, 2008;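 active = activation factor of at least 2 at 5 µM in the primary screen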;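 note: 0 = wells with 2.5 mM tranylcypromine and 1 = vehicle-only wells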
# CYP2C9 inhib – blockers of cytochrome P450 2C9 activity – biochemical, luminescence, ADME assay, primary screen; CYP2C9 Supersomes, luciferin-H conversion; inhibition, % at 5 µM; 96,000 tested, 20% active; AID 777, 2007;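 active = blocking of liver enzyme CYP2C9 beyond about 50% at 5 µM, limit read from the data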
# CYP2C9 act – human CYP2C9 activators, primary screen, biochemical, luminescence; Cytochrome P450 2C9 (Homo sapiens), P11712; 96,000 tested, 1.4% active; AID 1024, 2008; activation factor at 5 µM; recombinant CYP2C9, luciferin-H conversion; stronger effect = higher value; factor 1 = untreated enzyme, 0 = blocked;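 active = activation factor of 2 or more for CYP2C9 at a 5 µM dose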;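 note: 0 = sulfaphenazole-blocked wells and 1 = vehicle-only wells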
# CYP2C19 inhib – blockers of cytochrome P450 2C19 activity – biochemical, luminescence, ADME assay, primary screen | CYP2C19 Supersomes, luciferin-H EGE luminescence, 30 min | 96,000 tested, 21% active | AID 778, 2007 | inhibition, % at 5 µM | P33261;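 active = CYP2C19 inhibition above a set limit at 5 µM in the primary screen, cut at about 50% in these data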;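 note: plate controls were negative control wells for no effect and 2.5 mM tranylcypromine positive control for full effect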
# Starred values were filed as active, the others as inactive; . = not tested or not shown. Only some compounds are listed: those with a hit (about 27% of all), similar ones and a draw of the others.
SMILES,Cav32 inh,Rev-RRE block,CYP2C19 act,CYP2C9 inhib,CYP2C9 act,CYP2C19 inhib
N#Cc1c(SCC(N)=O)nc2c(c1-c1ccc(OCc3ccccc3)cc1)CCCC2,.,5,.,.,.,.
CCOC(=O)N1CCN(c2ccc(Cl)c(Cl)c2)CC1,-2,6,0.8,28,0.7,15
O=CNC(=O)c1ccccc1C(=O)O,-1,6,1.1,-17,1.2,-9
Cc1ccc(OCC(=O)Nc2ccc(O)c(C(=O)O)c2)cc1C,0.49,6,1.1,32,0.7,-13
N[C@@H](Cc1ccccc1)c1nnc(SCc2ccccc2F)o1,0.7,0,.,.,.,.
O=C(C1CCN(S(=O)(=O)c2cccc3nsnc23)CC1)N1CC=C(c2ccccc2)CC1,.,6,0.7,-24,1.2,26
CNC(=O)CN(C1CCCCC1)S(=O)(=O)c1ccc(F)cc1,-0.18,5,0.3,42,0.6,66*
CCOC(=O)N1CCN(C(=O)CN(C2CCCCC2)S(=O)(=O)c2ccc(C)cc2)CC1,0.95,4,0.8,24,0.8,22
Fc1ccc2[nH]c3c(N4CCN(C5CCCCC5)CC4)ncnc3c2c1,.,.,0.3,76*,0.2,67*
CCc1nnc(NS(=O)(=O)c2ccc(N3C(=O)C4CC=C(Cl)CC4C3=O)cc2)s1 (stereo not given),0.041,-3,0.9,50*,0.5,13
CCn1c(SCC(=O)Nc2cc(C)on2)nnc1-c1ccncc1,0.056,4,0.3,18,0.8,73*
C[C@H](NC(=O)NCc1cccs1)C(=O)O,0.8,15,0.9,8,0.9,8
CC(C)CNC(=O)c1c2c(nc3ccccc13)-c1ccccc1CC2,-1.2,8,0.8,46,0.5,17
Cc1ccc(-c2ccc(=O)n(CCC(=O)NCc3ccccn3)n2)cc1,0.0086,0,0.9,10,0.9,9
Cc1n[nH]c(C)c1S(=O)(=O)N(CC(=O)NC1CCCC1)c1ccc(C(C)C)cc1,-1.3,1,0.4,75*,0.3,61*
O=C(Cn1nc(-c2ccc(Cl)cc2)ccc1=O)N1CCN(c2ccccc2)CC1,.,9,0.7,52*,0.5,25
CC1CCCC(C)N1C(=O)Nc1cccc(Cl)c1 (stereo not given),0.17,15,0.6,2,1,40
CCOc1cc(S(=O)(=O)NC2CCCCC2)ccc1F,-0.001,13,0.2,60*,0.4,80*
Cn1c(=O)c(C(=O)Nc2cccnc2)c(O)c2ccccc21,.,6,.,.,.,.
Nc1nc2ccccc2n1/N=C/c1ccc(-c2ccccc2)o1,.,16,0.9,-2,1,8
CCN1C(=O)CS/C1=C(\C#N)S(=O)(=O)c1ccccc1,0.92,37*,0.5,35,0.6,48
O=C(Nc1ccon1)c1cccc(C(F)(F)F)c1,0.47,.,0.6,2,1,39
CCOC(=O)c1ccc(NC2c3ncccc3C(=O)N2Cc2ccc(F)cc2)cc1 (stereo not given),-2.7,9,0.6,70*,0.3,41
Cc1c(F)cccc1NS(=O)(=O)c1ccccc1C#N,-1.2,3,0.4,29,0.7,59*
Cc1nn(-c2ccccc2)c2sc(C(=O)N3CCCCC3)cc12,-1.6,6,0.8,18,0.8,22
CC1CN(C)C(C)CC1NCc1ccc2c(c1)OCO2 (stereo not given),0.082,.,0.9,5,0.9,14
Cc1cc(C)cc(N2C(=O)CC(Sc3nnnn3-c3ccccc3)C2=O)c1 (stereo not given),-0.083,15,0.5,-49,1.5,54*
